Series [1] has as its target pUL97-Flag/CDK7 (Homo sapiens, UniProt P50613). The series can be described thus: qSox-IVKA of coimmunoprecipitated pUL97-Flag/CDK7, pUL97-specific sensor peptide. The format is biochemical, HCMV / human. As to conditions: 0.01 µM LDC4297.
For series [2], the target named is T1, vCDK/pUL97 (Human cytomegalovirus, UniProt P16788).
T1 sequence (P16788 1-707): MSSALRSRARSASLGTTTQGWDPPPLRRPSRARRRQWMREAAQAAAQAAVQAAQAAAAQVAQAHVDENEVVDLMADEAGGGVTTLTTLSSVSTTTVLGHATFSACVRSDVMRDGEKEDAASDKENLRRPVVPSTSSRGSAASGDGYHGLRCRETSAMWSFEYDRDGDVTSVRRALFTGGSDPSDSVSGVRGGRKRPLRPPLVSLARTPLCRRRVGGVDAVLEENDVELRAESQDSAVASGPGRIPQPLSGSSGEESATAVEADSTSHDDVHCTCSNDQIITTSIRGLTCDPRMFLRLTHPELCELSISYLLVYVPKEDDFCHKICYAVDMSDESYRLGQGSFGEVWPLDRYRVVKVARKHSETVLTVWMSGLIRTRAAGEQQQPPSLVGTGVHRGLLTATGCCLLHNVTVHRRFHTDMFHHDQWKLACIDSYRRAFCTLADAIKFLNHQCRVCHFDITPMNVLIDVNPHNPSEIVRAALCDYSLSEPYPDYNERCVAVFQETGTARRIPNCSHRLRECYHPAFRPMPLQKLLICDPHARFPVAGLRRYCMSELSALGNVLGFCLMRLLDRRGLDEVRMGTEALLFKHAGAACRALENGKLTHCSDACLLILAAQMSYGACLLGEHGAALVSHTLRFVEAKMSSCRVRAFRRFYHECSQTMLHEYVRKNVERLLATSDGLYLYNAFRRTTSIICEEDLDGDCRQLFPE
The series can be described thus: qSox-IVKA of immunoprecipitated pUL97-Flag. The format is biochemical, HCMV.

Series [3] has as its target human CDK7 (Homo sapiens, UniProt P50613). The series can be described thus: qSox-IVKA of immunoprecipitated CDK7. The class given is biochemical.
Series [4] has as its system HCMV-infected TEV-1 cells (cyclin H mRNA). The series can be described thus: cyclin H mRNA levels by one-step RT-qPCR in HCMV Merlin-infected TEV-1 cells. The format is cell-based, human. As to conditions: 1 µM MBV, HCMV Merlin MOI 0.5. For orientation: Quantitative PCR measures a nucleic acid by following its amplification.
Series [5] concerns CDK7 pSer164 and pThr170. The series can be described thus: Wb of CDK7 T-loop phosphorylation in HCMV AD169-infected HFFs. The format is cell-based, human. As to conditions: 0.35 µM MBV from 24 h p.i., harvested 3 d p.i., HCMV AD169 MOI 0.5. In outline: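 HFFs in T75 flasks were infected 1 d after seeding with HCMV AD169, UL97 K355Δ kinase-dead mutant (MOI 0.5) or mock; inoculum was replaced after 90 min at 37°C. AD169-infected cells received 0.35 µM test compound or DMSO at 24 h p.i. Cells were harvested 3 d p.i. for SDS-PAGE/Wb with phosphosite-specific antibodies against CDK7 pSer164 and pThr170.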

Series [6] relates to HCMV-infected HFFs (cyclin H mRNA). The series can be described thus: cyclin H mRNA levels by one-step RT-qPCR in HCMV Merlin-infected HFFs. The format is cell-based, human. As to conditions: 1 µM MBV, HCMV Merlin MOI 0.5, 7 d p.i.
The target in series [7] is T2, CDK7 + pUL97-Flag (Human cytomegalovirus, UniProt P16788).
T2 sequence (P16788 1-707): T1 sequence (P16788 1-707)
The series can be described thus: qSox-IVKA of CDK7 + pUL97-Flag samples, CDK7-specific sensor peptide. The format is biochemical, human / HCMV. As to conditions: 0.35 µM MBV. In outline:
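293T cells were transfected with pUL97-Flag or empty vector. At 2 d p.t., CDK7 and/or pUL97-Flag were immunoprecipitated, with a mouse Fc pseudo-IP as control. Eluate in HEPES pH 7.5 enzyme buffer was added to a reaction mix (final 1.0 mM ATP, 10 mM MgCl2, 15 µM CDK7 Sox sensor peptide AQT0459). Fluorescence (Ex355/Em480) was read kinetically at 30°C for about 80 min, in triplicate. Fc/empty-vector background was subtracted and Wb normalization factors applied. Combined-IP activity was related to CDK7 single IP, or pUL97-only activity was subtracted. 0.35 µM test compound or DMSO was added to combined samples. Data are from one representative biological replicate.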

Data on three compounds can be found in PMC10445456 (Virus Research, 2023).

Chain of human CDK7 (P50613 whole entry): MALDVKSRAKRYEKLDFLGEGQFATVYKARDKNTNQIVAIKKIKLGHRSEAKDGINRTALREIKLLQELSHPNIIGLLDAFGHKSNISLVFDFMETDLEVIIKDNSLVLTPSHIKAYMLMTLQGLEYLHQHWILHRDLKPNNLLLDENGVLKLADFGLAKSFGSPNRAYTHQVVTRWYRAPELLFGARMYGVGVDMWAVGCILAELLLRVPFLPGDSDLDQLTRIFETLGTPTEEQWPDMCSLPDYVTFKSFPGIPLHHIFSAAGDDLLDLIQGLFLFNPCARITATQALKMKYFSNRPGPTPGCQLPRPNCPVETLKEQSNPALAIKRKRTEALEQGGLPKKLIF
Chain of human CDK7 (P51946 whole entry partner): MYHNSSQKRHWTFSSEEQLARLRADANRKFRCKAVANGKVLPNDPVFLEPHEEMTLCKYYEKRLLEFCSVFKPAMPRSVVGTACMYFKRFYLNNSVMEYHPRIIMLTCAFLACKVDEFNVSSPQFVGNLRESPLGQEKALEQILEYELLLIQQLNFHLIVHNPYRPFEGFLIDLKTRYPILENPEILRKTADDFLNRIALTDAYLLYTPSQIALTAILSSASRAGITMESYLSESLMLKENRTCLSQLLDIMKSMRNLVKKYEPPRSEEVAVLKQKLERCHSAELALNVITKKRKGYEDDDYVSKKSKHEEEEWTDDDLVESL
Chain of human CDK7 (P51948 whole entry partner): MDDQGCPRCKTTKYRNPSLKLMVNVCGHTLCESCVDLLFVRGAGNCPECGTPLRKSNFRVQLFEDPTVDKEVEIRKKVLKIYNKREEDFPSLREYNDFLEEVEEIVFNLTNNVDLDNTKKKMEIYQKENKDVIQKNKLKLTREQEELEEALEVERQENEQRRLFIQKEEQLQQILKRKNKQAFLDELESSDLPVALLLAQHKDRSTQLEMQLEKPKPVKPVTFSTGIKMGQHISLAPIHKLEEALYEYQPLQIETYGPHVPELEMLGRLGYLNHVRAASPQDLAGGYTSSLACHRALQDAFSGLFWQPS
Chain of pUL97-Flag/CDK7 (P50613 whole entry): as the sequence (P50613 whole entry) above
Chain of pUL97-Flag/CDK7 (P51946 whole entry partner): as the sequence (P51946 whole entry partner) above
Chain of pUL97-Flag/CDK7 (P51948 whole entry partner): as the sequence (P51948 whole entry partner) above

`CC(C)c1cnn2c(NCc3ccccc3-n3cccn3)nc(OC3CCCNC3)nc12` (stereo not shown) [LDC4297]: the “change in pUL97 activity upon inhibition of CDK7” value in series [1] is reported as “no change in pUL97 activity”. Also, the “inhibitory effect on pUL97 activity” value in series [2] (5 µM LDC4297) was “did not affect pUL97 kinase activity”. In addition, in series [3] (applied concentration of LDC4297 in the IVKA (5 µM)), the “effect on CDK7 activity” value is given as “completely blocked CDK7 activity”.
For `CC(C)Nc1nc2cc(Cl)c(Cl)cc2n1[C@H]1O[C@@H](CO)[C@H](O)[C@@H]1O` [MBV, maribavir], the results for the “reduction of the HCMV-induced increase of cyclin H mRNA levels” value in series [4] and in series [6] were 68% and 28%, respectively. The “CDK7 phosphomarkers pSer164 and pThr170” value in series [5] is recorded as “modest increase”. The “pUL97 kinase activity reduced to” value in series [2] (0.35 µM) was found to be 50%. In series [7], the “pUL97-mediated increased CDK7 kinase activity (trans-stimulation)” value is recorded as “abolished”. For the same compound, the “effect on CDK7 activity” value in series [3] (0.35 µM MBV) is given as “not inhibited”.
On to “recombinant cyclin H: recombinant human cyclin H, full-length, GST-tag, expressed in insect cells (ABIN6699744)”, for which the “increase of in vitro kinase activity of pUL97” value in series [2] (exogenous addition of 100 nM recombinant cyclin H) was determined as 31.5%.
